Source: PubChem (several laboratories)
Only some compounds are listed: those with a hit (about 1.8% of all), similar ones and a draw of the others.
NSD2 HMT inh: NSD2 histone methyltransferase inhibitors, primary screen, biochemical, AlphaScreen, single concentration, set 2; 0.54% of 310,000 active; Histone-lysine N-methyltransferase NSD2 (Homo sapiens), O96028; NSD2 peptide methylation, 120 min; inhibition, % at 12.5 µM; in the data active = inhibition above about 50%
UHRF1 MBD2 ctr: UHRF1 methylated DNA binding inhibitors, primary screen, counter-screen for MBD2 inhibitor project, biochemical, TR-FRET, human UHRF1, single concentration; E3 ubiquitin-protein ligase UHRF1 (Homo sapiens), Q96T88; UHRF1 binding to methylated oligo; inhibition, % at 4.4 µM; 0.75% of 370,000 active; AID 687016, 2013; in the data active = inhibition above about 21%;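 also: UHRF1 SRA domain binding a hemimethylated CpG hairpin DNA probe; 0% = median of test compound wells and 100% = reference inhibitor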
Target sequence (Q96T88 whole entry, looked up, the tested form may be a part): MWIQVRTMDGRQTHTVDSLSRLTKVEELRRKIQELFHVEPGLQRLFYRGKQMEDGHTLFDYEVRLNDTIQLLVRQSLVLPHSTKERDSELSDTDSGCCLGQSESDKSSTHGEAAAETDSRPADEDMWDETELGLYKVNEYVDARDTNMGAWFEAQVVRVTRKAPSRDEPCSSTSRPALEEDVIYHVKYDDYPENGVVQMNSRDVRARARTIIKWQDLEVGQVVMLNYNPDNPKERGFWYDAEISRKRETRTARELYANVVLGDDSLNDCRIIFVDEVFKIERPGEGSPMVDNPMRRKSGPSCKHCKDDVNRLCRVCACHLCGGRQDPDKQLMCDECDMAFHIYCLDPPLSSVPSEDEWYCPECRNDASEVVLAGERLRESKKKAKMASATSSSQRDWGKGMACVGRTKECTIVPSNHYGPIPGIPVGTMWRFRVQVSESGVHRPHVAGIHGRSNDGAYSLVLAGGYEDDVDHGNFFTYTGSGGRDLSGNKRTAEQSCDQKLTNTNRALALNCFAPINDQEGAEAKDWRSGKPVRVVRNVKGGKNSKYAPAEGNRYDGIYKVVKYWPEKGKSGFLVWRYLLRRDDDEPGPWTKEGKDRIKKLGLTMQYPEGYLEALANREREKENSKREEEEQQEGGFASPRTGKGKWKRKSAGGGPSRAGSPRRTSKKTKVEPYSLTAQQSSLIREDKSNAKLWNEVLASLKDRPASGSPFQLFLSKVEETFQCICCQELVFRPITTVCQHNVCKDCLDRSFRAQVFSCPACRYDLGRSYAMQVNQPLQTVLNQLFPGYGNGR
LEDGF integ inh: blockers of LEDGF/p75-dependent integrase strand transfer – biochemical, TR-FRET, high throughput, primary screen. inhibition, % at 3.7 µM. 0.64% of 370,000 active. TR-FRET IN-LEDGF/p75 DNA integration, Eu/Cy5. HIV-1 integrase (with human LEDGF/p75);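 active = inhibition above the screen-wide mean plus 3 SD, cut at about 13% in these data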;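 also: signal is the Cy5 over europium emission ratio at 671 and 618 nm; 0% = plate median of compound wells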
CASP6 VEID inh: human caspase-6 inhibitors, primary screen, biochemical, VEID-R110 fluorescence, single point, set 2 | inhibition, % at 12.5 µM | 0.53% of 350,000 active | P55212 | AID 686996, 2013 | purified caspase-6, Z-VEID-R110 cleavage fluorescence;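 active = mean inhibition across replicates at least about 35%, with every replicate also reaching that limit, limit read from the data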;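 also: 0% = median of neutral control wells and 100% = no fluorescence left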
MBD2 inh: inhibitors of MBD2 binding to methylated DNA, primary screen, biochemical, TR-FRET, DNA-binding domain, human; Methyl-CpG-binding domain protein 2 (Homo sapiens), Q9UBB5; 0.31% of 370,000 active; MBD2 binding to methylated oligonucleotide; inhibition, % at 4.4 µM; in the data active = inhibition above about 13%
TDP2 inh: human TDP2 enzyme inhibitors, primary screen, biochemical, epi absorbance, recombinant enzyme. inhibition, % at 12.8 µM. AID 720702, 2013. 0.34% of 370,000 active. T5PNP hydrolysis, p-nitrophenol absorbance 415 nm;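 active = inhibition above the mean of all tested compounds plus 3 SD, set per campaign, cut at about 25% in these data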;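 also: 0% = DMSO with enzyme and 100% = buffer with substrate but no TDP2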
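Incubation: 2 h at 37 °C; Test system: recombinant human TDP2; Quantity: enzyme 120 nM; Read-out basis: percent inhibition; Medium: 50 mM Tris-HCl pH 7.5 with Mg2+, KCl, DTT, BSA; Repeats: single replicate; Compound: 12.8 µM single point, 1% DMSO; Signal: epi absorbance; Reagent: 5 mM T5PNP chromogenic substrate; Benchmarks: no-enzyme high, DMSO-plus-enzyme low.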
AlphaScreen art: AlphaScreen signal interference with preloaded methylated product, dose response, artefact control for NSD2 inhibitor project, biochemical, cherry-picked samples | shares compounds with NSD2 HMT inh | AlphaScreen artifact counterscreen, preloaded methylated H4 peptide | AC35, µM (top dose mostly 10 µM), without a hit: top-dose activity change, negative = signal loss | 9.4% of 1,500 active | AID 1053174, 2014; call rule not given here
Active calls of the source: *; / = not tested or not shown.

SMILES	NSD2 HMT inh	UHRF1 MBD2 ctr	LEDGF integ inh	CASP6 VEID inh	MBD2 inh	TDP2 inh	AlphaScreen art
CCCN(CCC)CCCNC(=O)c1cn(CC)c2ccc(S(=O)(=O)N3CCc4ccccc4C3)cc2c1=O	50.4*	5.6	-5.1	-3.3	8.8	-12.2	2.0%
CCC1CC(CSc2ncn[nH]2)OC1=O (stereo not drawn)	56.0*	3.3	-0.1	/	-4.7	-14.7	-2.4%
CC1CCC2C(C1)c1sc(=O)[nH]c1SC2(C)C (stereo not drawn)	111.0*	1.3	1.2	/	2.3	6.2	-2.0%
C[C@H](NC(=O)C[C@H]1C[C@@H]2c3cc(NC(=O)C4CCOCC4)ccc3O[C@@H]2[C@@H](CO)O1)c1ccccc1	/	/	/	1.3	/	/	/
CCc1c(C)nc2ncnn2c1Nc1ccc(C)cc1	54.7*	3.8	-3.5	1.0	5.6	6.9	-0.6%
Cn1cnnc1SCC(=O)N1N=C2/C(=C/c3ccco3)CCCC2C1c1ccco1 (stereo not drawn)	4.2	-5.2	0.5	/	-5.0	-5.0	/
O=C(COC(=O)c1cc(Cl)nc(Cl)c1)NC1CCCCC1	-1.0	/	/	/	/	/	/
O=C(Cn1cnc2c(cnn2-c2ccccc2)c1=O)OCc1ccccc1	94.9*	0.9	1.0	/	0.6	1.2	4.6%
CC1(C)Cc2cccc(OCC(=O)O)c2O1	53.7*	-1.9	-3.5	/	-1.9	-5.2	-0.5%
COC1=C(C)C(=O)C2=C(C1=O)C1C3CC4=C(C(=O)C(OC)=C(C)C4=O)C(CNC(=O)C(C)=O)N3C(C#N)C(C2)N1C (stereo not drawn)	74.9*	-2.1	4.1	19.2	-13.8	15.9	-3.3%
COc1ccc(NC(=O)N(CCCN(C)C)Cc2cc3cc(OC)ccc3[nH]c2=O)cc1	4.3	4.3	1.3	/	-1.1	-9.3	/
COc1ccc(CCC(=O)NCCOc2ccccc2Cl)cc1	123.8*	1.0	-0.1	-1.9	1.5	-4.9	-1.8%
COc1ccc(NC(=S)Nc2cccc3cnccc23)cc1	54.5*	-2.8	0.1	/	-7.1	16.3	3.8%
C[C@@H]1CN([C@H](C)CO)C(=O)c2cc(NS(C)(=O)=O)ccc2O[C@H]1CN(C)Cc1ccc(C(=O)Nc2ccccc2N)cc1	/	/	/	-1.4	/	/	/
C[C@H](CO)N1C[C@H](C)[C@H](CN(C)C(=O)Nc2ccccc2)Oc2ccc(NS(C)(=O)=O)cc2C1=O	/	/	/	-0.9	/	/	/
CO[C@@H]1CN(C)C(=O)c2cc(NC(=O)C3CCC3)ccc2OC[C@@H](C)N(S(=O)(=O)c2ccc(Cl)cc2)C[C@H]1C	/	/	/	-0.8	/	/	/
CN(C)Cc1csc(NC(=O)Nc2cccc(Cl)c2)n1	74.3*	0.9	4.5	-0.5	-1.3	5.3	-4.4%
C[C@H](CO)N1C[C@H](C)[C@H](CN(C)Cc2ccc(-c3ccccc3)cc2)Oc2c(NC(=O)Nc3ccc(C(F)(F)F)cc3)cccc2C1=O	/	/	/	-2.9	/	/	/
Cc1ccc(C)c(S(=O)(=O)N2CCCOC2CNC(=O)C(=O)NCc2cccnc2)c1 (stereo not drawn)	58.0*	1.2	-5.2	-1.1	5.7	1.5	2.0%
CCN(C(=O)COC(=O)c1ccc([N+](=O)[O-])o1)C1CCCCC1	69.0*	-3.2	1.8	7.3	2.0	12.2	-3.5%
CCn1c(SC(=O)NC2CCCCC2)nnc1-c1cccs1	59.3*	-2.6	-3.3	/	-5.7	1.0	-0.9%
C=CCn1c(SCC(=O)N(CC)CC)nc(O)cc1=O	-2.1	1.4	0.2	/	3.9	-2.0	/
Cc1cc(C(=O)COC(=O)c2ccc([N+](=O)[O-])o2)c(C)n1CC1CCCO1 (stereo not drawn)	53.7*	-4.1	5.5	14.0	-8.6	-0.2	-5.0%
CCN(C(=S)Nc1cccnc1)c1cccc2ccccc12	100.1*	-1.1	-3.7	13.5	-4.3	-1.7	-5.7%
CCc1c(C)nc2ncnn2c1Nc1ccc(C)c(C)c1	11.0	-1.1	4.7	/	0.1	7.4	/
SMILES	NSD2 HMT inh	UHRF1 MBD2 ctr	LEDGF integ inh	CASP6 VEID inh	MBD2 inh	TDP2 inh	AlphaScreen art
C[C@@H]1CN([C@@H](C)CO)C(=O)c2cc(-c3ccccc3F)cnc2O[C@H]1CN(C)C(=O)NC1CCCC1	/	/	/	0.1	/	/	/
CCCC(=O)N1CCCC1(C)C(=O)Nc1ccc(C)c(C)c1 (stereo not drawn)	-3.0	-0.3	-0.8	3.0	4.7	5.5	/
Cc1ccc(C2=NC(=O)/C(=C/c3cc(O)c(O)c(Br)c3)S2)cc1	119.6*	50.3*	88.9*	78.9*	37.5*	-5.5	8.21µM*
CC1(C)CN(c2cccc(C#N)c2)C1=O	55.9*	0.4	1.1	-1.0	-2.1	-1.4	-3.4%
CCCC#Cc1ccc2c(c1)O[C@@H](CN(C)C(=O)Nc1ccc(OC)cc1)[C@H](C)CN([C@H](C)CO)S2(=O)=O	/	/	/	-2.0	/	/	/
CCCCOc1ccc(-c2ncc(N)cn2)cc1	59.9*	0.9	-2.8	1.4	0.8	-1.2	-1.9%
CCOc1ccccc1C=C1SC(=S)N(CC)C1=O	-5.6	2.0	0.3	-2.1	1.3	-5.2	/
CC=Cc1ccc2n(c1=O)C[C@H]1[C@H](CO)[C@@H](C(=O)NCCCN3CCOCC3)N(C)[C@@H]21 (mixture of isomers)	/	/	/	-2.9	/	/	/
O=C(O)CCN1C(=O)/C(=C\c2cccc(OCc3ccccc3)c2)SC1=S	-5.6	-2.0	1.9	0.8	2.0	-6.1	/
CCOc1cc(/C=C2\C(=O)NN(c3ccccc3)C2=O)cc([N+](=O)[O-])c1O	110.9*	0.4	-1.9	37.0*	-7.5	-1.4	-9.5%
CC(C)NC(=O)N(C)C[C@@H]1Oc2ccc(NC(=O)Nc3ccc4c(c3)OCO4)cc2C(=O)N([C@@H](C)CO)C[C@H]1C	/	/	/	2.7	/	/	/
O=C(COC(=O)c1ccc([N+](=O)[O-])o1)NC1CCS(=O)(=O)C1 (stereo not drawn)	74.0*	-6.1	4.2	48.6*	-0.5	11.3	0.8%
COCC(=O)N1C[C@@H](C)[C@@H](OC)CN(C)C(=O)c2ccc(NC(=O)c3ccccc3)cc2OC[C@@H]1C	/	/	/	0.0	/	/	/
COc1ccc2c3c(n(C)c2c1)[C@H](CO)N(C(=O)Cc1ccccn1)CC31CCN(CC2CCCC2)CC1	/	/	/	-1.2	/	/	/
Cc1cc(C)n(CC(O)COc2c(C)cccc2C)n1 (stereo not drawn)	55.1*	1.4	-2.3	-0.6	-1.3	-7.2	3.9%
S=C(Nc1cccnc1)Nc1cccc2cnccc12	107.9*	-1.8	2.8	44.0*	3.3	10.4	2.5%
